Screening data from PubChem BioAssay.
Shown are actives, neighbours in structure and some others; about 2.5% of the full set was active somewhere.
SENP8 block-1 = inhibitors of human SENP8 protease; Q96LD8; purified SENP8, Z-RLRGG-aminoluciferin cleavage, luminescence; inhibition, % at 10 µM; hit rate 1.2% among 330,000; in the data active = inhibition above about 50%
SENP7 block = SENP7 protease inhibition; Q9BQF6; inhibition, % at 5 µM; AID 434973; recombinant SENP7, Z-RLRGG-aminoluciferin luminescence, 40 min; hit rate 1.5% among 330,000;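 active = inhibition above about 50% at the single test dose, limit read from the data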
SENP1 FRET inh = inhibitors of human SENP1 SUMO protease catalytic domain; Q9P0U3; recombinant SENP1 catalytic domain, CyPet-SUMO1-YPet FRET cleavage; inhibition, % at 10 µM; hit rate 0.21% among 360,000;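 active = inhibition at least 30% at 10 µM, raw YFP signal under a set limit, fluorescence ratio 0.5 to 1.5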
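Controls: no-enzyme wells low, DMSO-plus-enzyme wells high control. Test system: human recombinant His6-tagged SENP1 catalytic domain enzyme. Reagent: SFCypet-SUMO1-SFYpet FRET protein substrate, 25 nM final. Doses: one dose per compound, 10 µM, 0.5% DMSO. Detection: FRET, CFP and YFP emission. Timing: 50 min reaction at room temperature.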
SENP6 inh = inhibitors of human SENP6 protease; AID 2599; Recombinant SENP6 catalytic domain, aminoluciferin luminescence; hit rate 1.8% among 330,000; Q9GZR1; inhibition, % at 10 µM;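 active = inhibition above about 50% at the single tested dose, limit read from the data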
Target sequence (Q9GZR1 628-1112 limits assumed): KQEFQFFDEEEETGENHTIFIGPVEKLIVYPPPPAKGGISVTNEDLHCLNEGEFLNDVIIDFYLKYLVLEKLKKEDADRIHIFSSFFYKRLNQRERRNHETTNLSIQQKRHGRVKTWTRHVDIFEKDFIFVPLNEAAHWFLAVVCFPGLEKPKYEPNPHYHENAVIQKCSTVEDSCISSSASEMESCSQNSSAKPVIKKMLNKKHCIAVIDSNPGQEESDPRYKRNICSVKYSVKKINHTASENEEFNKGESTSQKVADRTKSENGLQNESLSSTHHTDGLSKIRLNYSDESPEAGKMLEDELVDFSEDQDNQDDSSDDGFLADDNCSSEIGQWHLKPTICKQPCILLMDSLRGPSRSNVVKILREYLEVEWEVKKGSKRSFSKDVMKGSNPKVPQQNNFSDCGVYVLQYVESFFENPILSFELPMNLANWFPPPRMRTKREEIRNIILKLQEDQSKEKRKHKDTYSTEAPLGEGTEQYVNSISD
SENP8 block-2 = blocks human SENP8 cleavage of Nedd8 substrate | Q96LD8 | recombinant SENP8, Nedd8 substrate fluorescence | inhibition, % at 20 µM | hit rate 0.64% among 360,000; in the data active = inhibition mostly above about 40%, no sharp cut-off; inactive = mostly below about 27%
SENP8 conf = confirmation of human SENP8 protease inhibitors | inhibition, % at 12.5 µM | shares compounds with SENP7 block | Recombinant SENP8, Z-RLRGG-aminoluciferin luminescence, 60 min | hit rate 40% among 6,200 | AID 488912;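 active = mean inhibition across replicates above about 50%, limit read from the data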
SENP6 confirm = confirmation of human SENP6 protease inhibitors | hit rate 58% among 6,200 | shares compounds with SENP7 block | recombinant SENP6, Z-RLRGG-aminoluciferin luminescence | inhibition, % at 12.5 µM
SENP7 conf = confirmation of human SENP7 protease inhibitors. shares compounds with SENP7 block. recombinant SENP7, Z-RLRGG-aminoluciferin luminescence, 40 min. inhibition, % at 12.5 µM. hit rate 69% among 6,200
Casp3 select = inhibits human caspase-3 in SENP selectivity test; hit rate 60% among 6,200; inhibition, % at 12.5 µM; shares compounds with SENP7 block; purified caspase-3, Z-DEVD-aminoluciferin luminescence, 60 min;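 active = mean inhibition above about 50%, limit read from the data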
Luc interf = counter-screen for SENP inhibitors: luminescence interference. shares compounds with SENP7 block. Pre-incubated SENP8/Z-RLRGG-aminoluciferin, luciferase luminescence interference. inhibition, % at 12.5 µM. hit rate 39% among 6,200;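 active = mean inhibition above about 50% when retested at one dose, limit read from the data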
Of the large screens only hits and unclear results are named; the others gave an inactive call (follow-up assays come after a bar, where shown).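 The calls were made as follows, unless noted: active = mean inhibition above about 50% in the one-dose retest (limit read from the data); inactive = the rest.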

Cc1cc(NS(=O)(=O)c2ccc(NC(=O)Nc3ccccc3)cc2)no1	SENP6 inh 53.8 | SENP8 conf inactive | SENP6 confirm inactive | SENP7 conf 67.1 | Casp3 select 68.8 | Luc interf inactive
Cc1c(Cl)cccc1N=C(N)N=C(N)N	none
Cc1nn(-c2ccc(Cl)cc2Cl)c(=O)c2ccccc12	none
COc1ccc(CCC(=O)OCc2csc(CC(=O)Nc3ccccc3C)n2)cc1	none
N#Cc1sc2nc(-c3ccccc3)cc(-c3ccco3)c2c1N	SENP8 block-1 93, SENP6 inh 86 | SENP8 conf inactive | SENP6 confirm inactive | SENP7 conf inactive | Casp3 select inactive | Luc interf inactive
COc1cccc(C(=O)/C=C/Nc2ccc(S(=O)(=O)Nc3onc(C)c3C)cc2)c1	SENP8 block-1 78.3, SENP7 block 58.4, SENP6 inh 88.3 | SENP8 conf 67.8 | SENP6 confirm 66.9 | SENP7 conf 86.2 | Casp3 select 68.5 | Luc interf inactive
O=C(c1ccc(Br)cc1)c1cc2ccc(O)cc2oc1=O	SENP8 block-1 92, SENP7 block 51, SENP6 inh 90 | SENP8 conf 92 | SENP6 confirm 95 | SENP7 conf 101 | Casp3 select 96 | Luc interf 95
CN(c1ccc(C(=O)NCCc2ccccc2)cc1)S(C)(=O)=O	SENP7 block 55 | SENP8 conf inactive | SENP6 confirm inactive | SENP7 conf 56 | Casp3 select 69 | Luc interf inactive
Cc1occc1C(=O)N/N=C/c1cccs1	SENP8 block-1 62, SENP7 block 83, SENP6 inh 67 | SENP8 conf 72 | SENP6 confirm 72 | SENP7 conf 91 | Casp3 select 91 | Luc interf 74
O=C(Nc1sc(-c2ccccc2)cc1C(=O)O)c1ccccc1	SENP8 block-1 66, SENP6 inh 84 | SENP8 conf inactive | SENP6 confirm 74 | SENP7 conf 74 | Casp3 select inactive | Luc interf 60
Cc1ccc(C(C)C)c2c1C(c1ccc3c(c1)OCO3)CC(=O)O2 (centres undefined)	none (no result: SENP8 block-1, SENP6 inh)
O=C(CSc1ccc(-c2ccncc2)nn1)N1CCCCC1	none
COc1cc([N+](=O)[O-])ccc1N/C=C/C(=O)c1cccs1	SENP8 block-1 53, SENP7 block 97, SENP6 inh 87 | SENP8 conf inactive | SENP6 confirm 55 | SENP7 conf inactive | Casp3 select inactive | Luc interf inactive
Cc1cc(C(=O)Nc2ccc(Cl)cc2)c(C)n1-c1ccccc1	SENP8 block-1 89, SENP7 block 91, SENP6 inh 93 | SENP8 conf 91 | SENP6 confirm 98 | SENP7 conf 102 | Casp3 select 88 | Luc interf inactive
Cc1cc(N2CCOCC2)n2ncc(-c3ccccc3)c2n1	SENP7 block 57 | SENP8 conf 55 | SENP6 confirm 55 | SENP7 conf 84 | Casp3 select 63 | Luc interf inactive
O=C(CN1C(=O)c2cccc3cccc(c23)C1=O)NCCN1CCOCC1	none
CCOc1ccc(NC(=O)c2ccc(-n3cccn3)nc2)cc1	none
CN(C)[C@H]1CCN([C@@H]2CS(=O)(=O)N[C@H]2COCc2ccccc2)C1	none (no result: SENP8 block-1, SENP7 block, SENP6 inh)
COc1ccc(-c2cc3ccc(OCC(N)=O)cc3oc2=O)cc1OC	none
O=C(O)c1ccc(N/N=C/c2c(F)cccc2Cl)cc1	SENP8 block-1 96, SENP7 block 98, SENP6 inh 97 | SENP8 conf 100 | SENP6 confirm 101 | SENP7 conf 104 | Casp3 select 96 | Luc interf 99
CC1(C)CC(NC(=O)c2ccccc2NS(=O)(=O)c2ccc(Br)cc2)CC(C)(C)N1	none (no result: SENP8 block-1, SENP7 block, SENP6 inh)
CC1(C(=O)NC2CCCC2)CCC(=O)N1C1CCN(Cc2ccccc2)CC1 (centres undefined)	none (no result: SENP8 block-1, SENP7 block, SENP6 inh)
Cc1cc(NS(=O)(=O)c2ccc(NC(=O)C(c3ccccc3)c3ccccc3)cc2)no1	none
Cc1ccc(OCc2nnc(SCC(=O)N3C(C)CCCC3C)o2)cc1 (centres undefined)	none
O=[N+]([O-])c1ccccc1NCCNS(=O)(=O)c1ccc(Cl)cc1	none
Cc1ccc(C(=O)N/C(=C\c2ccc(-c3ccccc3[N+](=O)[O-])o2)C(=O)NCCCN(C)C)cc1	SENP6 inh 50 | SENP8 conf inactive | SENP6 confirm inactive | SENP7 conf inactive | Casp3 select inactive | Luc interf inactive
c1ccc(-n2ncc3c(N4CCCCC4)ncnc32)cc1	SENP8 block-1 85, SENP7 block 84, SENP6 inh 84 | SENP8 conf 86 | SENP6 confirm 84 | SENP7 conf 96 | Casp3 select 86 | Luc interf 84
CC1(C(=O)NS(=O)(=O)c2cccc(Cl)c2)CCN1C(=O)C1(c2ccc(Cl)cc2)CCC1 (centres undefined)	none (no result: SENP8 block-1, SENP7 block, SENP6 inh)
Cn1cnc([N+](=O)[O-])c1Cl	none
Cc1ncoc1C(=O)Nc1cccc(Cl)c1	SENP7 block 64, SENP6 inh 50 | SENP8 conf 60 | SENP6 confirm 58 | SENP7 conf 86 | Casp3 select 80 | Luc interf 57
COc1cc(OC)cc(C(=O)Nc2cccc(NC(=O)c3ccccc3)c2)c1	none
CCN(CC)c1ccc(/C=N/NC(=O)c2ccoc2C)c(O)c1	SENP8 block-1 94, SENP7 block 100, SENP6 inh 98 | SENP8 conf 96 | SENP6 confirm 98 | SENP7 conf 103 | Casp3 select inactive | Luc interf inactive
Cn1c(=O)c2ncn(CC(=O)Nc3cccc(-c4nc5ccccc5s4)c3)c2n(C)c1=O	SENP8 block-1 60, SENP6 inh 72 | SENP8 conf inactive | SENP6 confirm inactive | SENP7 conf 64 | Casp3 select inactive | Luc interf inactive
COc1ccc(Cl)cc1C(=O)Nc1nc2ccccc2[nH]1	SENP8 block-1 89.5, SENP7 block 98.3, SENP6 inh 95.6 | SENP8 conf 82.6 | SENP6 confirm 91.1 | SENP7 conf 102.0 | Casp3 select 95.6 | Luc interf 79.8
COc1ccccc1NC(=O)c1cc2ccccc2o1	SENP6 inh 56.6 | SENP8 conf inactive | SENP6 confirm inactive | SENP7 conf 78.4 | Casp3 select inactive | Luc interf 54.3
COc1ccc(N2CCN(C(=O)COC(=O)c3ccc(-n4nc(C)cc4C)cc3)CC2)cc1	none
